# Source: PubChem BioAssay (several laboratories)
# Rad51 HR inh: human RAD51 strand exchange inhibitors, primary screen, biochemical, fluorescence | DNA repair protein RAD51 homolog 1 (Homo sapiens), Q06609 | hRad51 DNA strand exchange, fluorescence dequenching | inhibition, % at 10 µM | 200,000 compounds, 0.085% hits;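 active = inhibition above 40% at the single screening dose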;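 also: 0% = DMSO control wells and 100% = blanks with heterologous ssDNA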
#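 Test system: preformed human Rad51 ssDNA filaments. Compound dosing: single dose, 10 µM final compound. Incubation: filaments 15 min 37 °C, then compound 30 min. Technique: FRET fluorescence dequenching, excitation 485 nm, emission 520 nm. Read-out basis: percent inhibition from fluorescence, normalised to plate control and blank means. Benchmarks: plate controls and plate blanks.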
# HSF-1 act: HSF-1 activators, primary screen, NIH3T3-HGL cells, MG132 stress, luminescence, single point; activation, % at 9 µM; NIH3T3-HGL HSF-1 luciferase reporter, 8 h; 100% = twice DMSO control signal; 300,000 compounds, 1.7% hits;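 active = mean replicate activation of at least 50% with a set share of replicates each reaching 50%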;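 also: 0% = median of the neutral control wells and 100% = twice that signal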
# HSV augment: enhancers of HSV replication in host cells, fold increase, host cell viability; HSV replication augmentation in cells; maximum fold increase; 220,000 compounds, 0.005% hits; AID 1956, 2009; in the data active = maximum fold increase above about 1.5; tested in PC3 cells
# HSF1 inh: HSF1 inhibitors in luciferase reporter cells, primary screen, cell-based, NIH3T3, luminescence; NIH3T3-HGL HSE-luciferase, MG132-induced, luminescence 8 h; hits give low values; 300,000 compounds, 0.77% hits; activity change, negative = inhibition, % at 7.5 µM (by protocol);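 active = more than half of replicate wells show activity change below -50%, luminescence cut by over half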;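 also: luciferase reports HSF-1 transcriptional activity via heat shock element; 0% = median of DMSO wells and -100% = zero luminescence signal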
# MDM2 E3 inh: MDM2-luciferase reporter signal enhancers, primary screen, MDM2 E3 ligase inhibitor project, cell-based, luminescence, 1536-well; E3 ubiquitin-protein ligase Mdm2 (Homo sapiens), Q00987; cell-based MDM2 ubiquitination luciferase reporter, 2 h; 0 = plate control, 100 = twice control, blank-subtracted; signal enhancement, % at 5 µM; 210,000 compounds, 0.11% hits; AID 1230, 2008;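 active = signal enhancement of 30% or more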;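 also: luminescence tracks abundance of the self-degrading MDM2-luciferase fusion protein; higher signal means inhibition of MDM2 E3 ligase activity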
# Target sequence (Q00987 whole entry, looked up, the tested form may be a part): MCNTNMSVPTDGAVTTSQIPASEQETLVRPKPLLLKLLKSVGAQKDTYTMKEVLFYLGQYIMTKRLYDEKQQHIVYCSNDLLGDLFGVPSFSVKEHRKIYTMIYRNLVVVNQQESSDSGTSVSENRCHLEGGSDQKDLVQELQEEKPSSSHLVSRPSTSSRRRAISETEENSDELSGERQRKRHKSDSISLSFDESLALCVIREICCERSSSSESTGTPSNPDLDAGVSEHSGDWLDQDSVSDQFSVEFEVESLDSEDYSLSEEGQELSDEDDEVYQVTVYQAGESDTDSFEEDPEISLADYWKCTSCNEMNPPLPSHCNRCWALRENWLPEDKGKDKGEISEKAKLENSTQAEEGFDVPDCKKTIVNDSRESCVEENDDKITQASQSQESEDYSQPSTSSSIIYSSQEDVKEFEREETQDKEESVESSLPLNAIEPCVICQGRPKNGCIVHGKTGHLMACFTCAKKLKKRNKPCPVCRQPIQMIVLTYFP
#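 Timing – 2 h compound exposure at 37 °C · Assay system – mammalian cells stably expressing self-ubiquitinating, self-degrading MDM2 E3–luciferase fusion · Amount – 2000 cells seeded into each well · Measure – % luminescence enhancement versus blank-corrected plate control mean · Measured by – SteadyLite luminescence, 15 min reagent step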
# Hsp70 activator: Hsp70 transcriptional activators, primary screen, cell-based, HeLa, Hsp70 promoter luciferase, luminescence, 10 µM | HeLa Hsp70 promoter luciferase reporter; scaled: vehicle 0, proteasome-inhibitor control 100% | activation, % at 10 µM | 200,000 compounds, 0.04% hits | AID 1203, 2008;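 active = activation above the mean across all tested compounds plus 3 SD, cutoff set per campaign, cut at about 5.5% in these data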;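 also: 100% = MG132 at 30 µM as the positive control and 0% = DMSO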
# An asterisk follows results filed as active; i = inactive; nt = no result given. A selection: hits, their analogues and other compounds. The true share with any hit is near 2.6%.
SMILES,Rad51 HR inh,HSF-1 act,HSV augment,HSF1 inh,MDM2 E3 inh,Hsp70 activator
CCOc1ccc2nc(NC(=O)Nc3ccccc3)sc2c1,-9.1,73.6*,i,28.8,-19.9,0.3
C=CCn1c(C)nnc1SCC(=O)Nc1nc(C)c(C(=O)N(C)C)s1,nt,-81.4,nt,-75.8*,nt,nt
COC(=O)Cc1[nH]n(-c2nc3ccccc3s2)c(=O)c1C(C)=Nc1ccc(Cl)cc1,nt,-71.1,i,-68.2*,-58.9,nt
CSc1ccccc1C(=O)Nc1ncc(C)s1,-0.6,12.2,i,12.9,-7.0,0.1
CC(C)[C@H](Nc1nc(-c2ccccc2)nc2c1oc1ccccc12)C(=O)O,-1.0,-65.1,i,-54.9*,-4.2,-0.4
O=C(CSc1nccn(-c2ccc(F)c(F)c2)c1=O)NC1CCCC1,nt,62.0*,nt,23.0,nt,nt
Cc1c(OC(C)C(=O)NCC(O)c2ccccc2)ccc2c3c(c(=O)oc12)CCCC3 (configuration not stated),nt,-4.0,nt,4.5,nt,nt
Cc1ccc(S(=O)(=O)c2c(C)cc(C)nc2N2CCCCC2)cc1,3.3,58.1*,i,23.3,-8.8,-0.4
COc1ccc(NC(=O)CN(C)S(=O)(=O)c2cnc[nH]2)cc1OC,nt,17.3,nt,-1.7,nt,nt
C=CCc1cccc2cc(C(=O)Nc3ccc(S(=O)(=O)Nc4nnc(CC)s4)cc3)c(=O)oc12,-0.3,9.7,i,8.8,-3.0,-0.2
COc1cc(C(=O)Nc2cccc(C)c2C)c(Br)c(OC)c1OC,48.5*,20.6,i,20.4,-8.1,-0.1
Cc1ccc(C(=O)NCCOc2cccc(C)c2)cc1,5.5,58.7*,i,34.3,-0.2,0.1
C=CCn1c(=NC(=O)C2CC2)sc2cc(NC(C)=O)ccc21,8.5,-65.1,i,-55.4*,-2.8,-0.2
O=C(Cn1cnc2ccccc21)c1ccccc1,nt,-8.2,nt,-0.6,nt,nt
O=c1[nH]c(C2CCN(S(=O)(=O)c3ccccc3)CC2)nc2c1nnn2Cc1c(F)cccc1Cl,nt,16.6,nt,-4.0,nt,nt
Cc1ccccc1NS(=O)(=O)c1ccc2c(c1)NC(=O)CO2,3.7,60.6*,i,8.2,2.1,-0.3
Cc1nc(N2CCC(C)CC2)c2c(C)c(C(=O)Nc3cccc(C(F)(F)F)c3)sc2n1,-45.4,59.2*,i,20.2,-18.0,-0.3
CCCCn1cc(S(=O)(=O)c2ccccc2)c(=O)c2cc(C)ccc21,nt,-79.7,nt,-73.6*,nt,nt
O=C(O)CSc1ccccc1C(=O)O,-3.6,-93.7,i,-91.8*,-16.8,0.0
COC(=O)c1ccc(NC(=O)CSc2nncn2-c2ccccn2)cc1,nt,-10.5,nt,-3.5,nt,nt
Cc1cccc2cc3c(nc12)SC(=NCC1CCCO1)N(Cc1ccco1)C3 (configuration not stated),-1.4,189.7*,i,166.3,-7.6,-0.2
O=C1CC(c2ccccc2)CC(O)=C1C=Nc1cccc(Cl)c1 (configuration not stated),1.2,120.4*,i,78.8,1.2,-0.3
CCN(CC)c1ccc(C=C(c2nnnn2-c2ccccc2)c2nnnn2-c2ccccc2)cc1,-12.5,-2.8,3.09*,12.2,21.7,-0.2
O=C(CSc1nnnn1Cc1ccccc1)Nc1ccccc1,-15.4,-1.1,i,-2.8,nt,nt
O=C(N/N=C/c1ccccc1Cl)c1n[nH]c2c1CCCC2,-3.4,-71.5,i,-66.5*,-74.8,-0.5
SMILES,Rad51 HR inh,HSF-1 act,HSV augment,HSF1 inh,MDM2 E3 inh,Hsp70 activator
COc1ccc(OC)c(CNn2c(-c3ccccc3F)nc3ccccc3c2=O)c1,7.7,-8.3,i,-6.5,42.6*,-0.5
CC(=O)c1cccc(NC(=O)COC(=O)[C@@H](NC(=O)OCc2ccccc2)C(C)C)c1,-3.9,-16.0,i,-1.5,-11.4,-0.2
CC(=O)c1c(C)[nH]c(C(=O)Nc2nc(-c3ccc(Cl)cc3)cs2)c1C,-8.8,39.5,i,9.3,12.6,0.0
Cc1ccc(NN2C(=O)C=C(c3ccc(Cl)cc3)C2=O)cc1,5.0,59.8*,i,47.4,-11.4,-0.3
O=C(Nc1ccc(-c2nc3cccnc3s2)cc1)C1CCCO1 (configuration not stated),nt,-66.4,nt,-59.2*,nt,-0.5
CCOC(=O)c1c2c(n(Cc3ccccc3)c1C)C(=O)C(=O)c1ccccc1-2,nt,99.4*,nt,99.4*,nt,nt
CC(C)c1ccc(N(C(=O)C(F)(F)F)C(C(=O)NC2CCCCC2)c2ccncc2)cc1 (configuration not stated),4.0,-7.5,i,-1.2,-22.8,-0.6
Cc1cc(C)nc(NC(=O)Nc2ccc3c(c2)OCO3)c1,10.1,64.9*,i,29.4,-29.5,0.2
COc1cccc(NC(=S)N(CCCN2CCN(C)CC2)Cc2ccco2)c1,-4.8,61.0*,i,21.0,13.1,-0.3
COC(=O)c1nnn(CC(=O)NC(=O)Nc2ccc(F)cc2)c1C(=O)OC,-43.8,54.7*,i,5.5,10.1,0.4
Cc1ccc(S(=O)(=O)N2CCCC(C(=O)NCCc3ccc4c(c3)OCO4)C2)cc1 (configuration not stated),-2.5,-76.2,i,-68.5*,-18.4,-0.3
CCn1cc(S(=O)(=O)N2CCc3ccccc3C2)cn1,nt,6.3,nt,-4.9,nt,nt
COc1cccc(NC(=S)NC(=O)c2cccnc2)c1,nt,24.1,nt,16.9,nt,nt
O=C(CSc1nc2ccsc2c(=O)n1CC1CCC(C(=O)O)CC1)NCCc1ccc(Cl)cc1 (configuration not stated),nt,14.0,nt,-5.5,nt,nt
O=C(c1cc(=O)[nH]c2ccccc12)N1CC=C(c2ccccc2)CC1,nt,3.4,nt,-3.0,nt,nt
N#Cc1cc(Cl)c(NCC2CCCO2)cc1C#N (configuration not stated),nt,88.6*,nt,49.5,nt,nt
CCN(c1ccc(NS(=O)(=O)c2cc(Cl)ccc2Cl)cc1)C(C)C,nt,-5.6,i,-12.5,-7.0,0.0
CCCS(=O)(=O)c1nc(S(=O)(=O)c2ccc(C)cc2)c(N2CCN(CCO)CC2)s1,nt,-6.9,nt,-3.5,nt,nt
CC1Cc2ccccc2N1C(=O)CSc1ncccc1C(=O)O (configuration not stated),-0.8,-81.4,i,-77.6*,nt,-0.6
Cc1ccc(NC(=O)CC(C)S(=O)(=O)c2ccc3c(c2)NC(=O)CO3)cc1C (configuration not stated),nt,-3.7,nt,-2.7,nt,nt
COc1ccccc1CNC(=O)C(=O)NCC1OCCN1S(=O)(=O)c1ccc(Br)cc1 (configuration not stated),nt,9.2,nt,6.9,nt,nt
COCCOC(=O)c1c(NC(=O)CN2CCc3ccccc32)sc(C(N)=O)c1C,-15.2,6.3,i,4.8,1.5,nt
O=C(CNC(=O)c1cccs1)N=Nc1c(O)[nH]c2ccc([N+](=O)[O-])cc12,nt,6.4,nt,0.8,nt,nt
O=C(Nc1cccc(F)c1)Nc1ccc(Cl)cn1,nt,-0.6,nt,10.8,nt,nt
